Active and inactive are the calls of the source. The calls are words filed in the database; no cut-off is given here.
Experiments:
[1] = test system: LoVo; test: Induction of apoptosis in human drug-sensitive LoVo cells assessed as apoptotic cells at 100 uM after 48 hrs by annexin-V and propidium iodide staining based flow cytometry (reference value: 6.68 +/- 1.77%); format: functional
[2] = Induction of apoptosis in human […] cells assessed as apoptotic cells at 100 uM after 48 hrs by annexin-V and propidium iodide staining based flow cytometry (reference value: 6.16 +/- 1.67%); format: functional
[3] = test system: LoVo/DX; test: Cytotoxicity against human drug-resistant LoVo/DX cells after 72 hrs by SRB assay; format: functional, cell-based
Outline: (§1)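 Cells seeded at 30 000/well, attached 60 min at 37 °C, then compound added in an equal volume of medium and incubated 72 h. Read by sulforhodamine B at A492. Survival = A492 treated / A492 medium-only control × 100%. DMSO was at most 0.3% in samples. Triplicate experiments, means ± SD, Student's t test.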

[4] = target: T1, ATP-dependent translocase ABCB1 (Homo sapiens, UniProt P08183); test: Inhibition of p-glycoprotein in human LoVo/DX cells assessed accumulation of rhodamine 123 at 5 to 100 uM after 60 mins by fluorescence assay; conditions: 1 h
[5] = Induction of apoptosis in human […] cells assessed as necrotic cells at 100 uM after 48 hrs by annexin-V and propidium iodide staining based flow cytometry (reference value: 9.57 +/- 2.83%); format: functional
[6] = test system: LoVo; test: Cytotoxicity against human drug-sensitive LoVo cells after 72 hrs by SRB assay; format: functional, cell-based; outline: as §1
[7] = test system: LoVo; test: Induction of apoptosis in human drug-sensitive LoVo cells assessed as necrotic cells at 100 uM after 48 hrs by annexin-V and propidium iodide staining based flow cytometry (reference value: 10.44 +/- 3.23%); format: functional
[8] = Induction of apoptosis in human […] cells assessed as activation of caspase-3 at 15 uM after 48 hrs relative to control; format: functional
Outline: (§2)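 LoVo (sensitive) or LoVo/Dx (doxorubicin-selected; kept in 100 ng/mL doxorubicin) cells, 800 000/well, attached 24 h, then exposed to compound in fresh medium for 48 h. Cells scraped and pelleted. Caspase-3 activity read colorimetrically at A405 as pNA released from DEVD-pNA (commercial kit). Reported as ratio of treated to medium-only control. Triplicate, means ± SD, Student's t test.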

[9] = test system: LoVo; test: Induction of apoptosis in human drug-sensitive LoVo cells assessed as activation of caspase-3 at 15 uM after 48 hrs relative to control; format: functional; outline: as §2
[10] = test system: LoVo; test: Induction of apoptosis in human drug-sensitive LoVo cells assessed as necrotic cells at 15 uM after 48 hrs by annexin-V and propidium iodide staining based flow cytometry (reference value: 10.44 +/- 3.23%); format: functional
[11] = test system: LoVo; test: Induction of apoptosis in human drug-sensitive LoVo cells assessed as apoptotic cells at 15 uM after 48 hrs by annexin-V and propidium iodide staining based flow cytometry (reference value: 6.68 +/- 1.77%); format: functional
[12] = Induction of apoptosis in human […] cells assessed as apoptotic cells at 15 uM after 48 hrs by annexin-V and propidium iodide staining based flow cytometry (reference value: 6.16 +/- 1.67%); format: functional
[13] = Induction of apoptosis in human […] cells assessed as necrotic cells at 15 uM after 48 hrs by annexin-V and propidium iodide staining based flow cytometry (reference value: 9.57 +/- 2.83%); format: functional
[14] = Induction of apoptosis in human […] cells assessed as apoptotic cells at 75 uM after 48 hrs by annexin-V and propidium iodide staining based flow cytometry (reference value: 6.16 +/- 1.67%); format: functional
[15] = test system: LoVo; test: Potentiation of doxorubicin-induced cytotoxicity in human LoVo cells at 5 uM after 72 hrs by SRB assay; format: functional, cell-based
Outline: (§3)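 Doxorubicin cytotoxicity measured with and without 5 μM modulator by SRB over 72 h. Cells seeded at 30 000/well and attached 60 min at 37 °C before treatment. Survival taken as A492 treated / A492 control × 100%. Three experiments, means ± SD, Student's t test (p < 0.05).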

[16] = test system: LoVo; test: Induction of apoptosis in human drug-sensitive LoVo cells assessed as apoptotic cells at 25 uM after 48 hrs by annexin-V and propidium iodide staining based flow cytometry (reference value: 6.68 +/- 1.77%); format: functional
[17] = Induction of apoptosis in human […] cells assessed as apoptotic cells at 25 uM after 48 hrs by annexin-V and propidium iodide staining based flow cytometry (reference value: 6.16 +/- 1.67%); format: functional
[18] = target: T1, ATP-dependent translocase ABCB1; test: Inhibition of p-glycoprotein in human LoVo/DX cells assessed as potentiation of doxorubicin-induced cytotoxicity at 5 uM after 72 hrs by SRB assay; format: cell-based; outline: as §3
[19] = Induction of apoptosis in human […] cells assessed as necrotic cells at 25 uM after 48 hrs by annexin-V and propidium iodide staining based flow cytometry (reference value: 9.57 +/- 2.83%); format: functional
[20] = Induction of apoptosis in human […] cells assessed as activation of caspase-3 at 25 uM after 48 hrs relative to control; format: functional
Outline: (§4)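 Cells seeded at 800 000/well and allowed to attach 24 h. Compound added in fresh medium, then 48 h incubation. Cells scraped and centrifuged, and caspase-3 activity measured colorimetrically by pNA release from DEVD-pNA (A405) with a kit. Result expressed as a ratio to a medium-only control. Triplicate, means ± SD.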

[21] = test system: LoVo; test: Inhibition of rhodamine 123 accumulation in human LoVo cells at 75 to 100 uM after 60 mins by fluorescence assay; format: functional, cell-based
Outline: (§5)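 Cells at 300 000/mL in serum- and phenol red-free medium, preincubated 15 min at room temperature with modulator (5−100 μM). Rhodamine 123 then added (final 2 μM) for 60 min at 37 °C. Washed cells read by flow cytometry (488 nm excitation, 530/30 nm), 5000 events. FIR = (LoVo/Dx treated/control)/(LoVo treated/control). Triplicate.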

[22] = test system: LoVo; test: Induction of apoptosis in human drug-sensitive LoVo cells assessed as activation of caspase-3 at 75 uM after 48 hrs relative to control; format: functional; outline: as §4
[23] = Induction of apoptosis in human […] cells assessed as necrotic cells at 75 uM after 48 hrs by annexin-V and propidium iodide staining based flow cytometry (reference value: 9.57 +/- 2.83%); format: functional
[24] = test system: LoVo; test: Induction of apoptosis in human drug-sensitive LoVo cells assessed as necrotic cells at 75 uM after 48 hrs by annexin-V and propidium iodide staining based flow cytometry (reference value: 10.44 +/- 3.23%); format: functional
[25] = test system: LoVo; test: Induction of apoptosis in human drug-sensitive LoVo cells assessed as activation of caspase-3 at 100 uM after 48 hrs relative to control; format: functional; outline: as §4
[26] = test system: LoVo; test: Inhibition of doxorubicin intracellular accumulation in human LoVo cells at 100 uM after 60 mins by fluorescence assay; format: functional, cell-based
Outline: (§6)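 Cells seeded at 15 000/well and cultured 48 h. Fresh F12 medium with 50 μM doxorubicin (plus 100 μM modulator) added for 60 min at 37 °C. Cells washed, then imaged by fluorescence microscopy (40× objective, excitation 528−553 nm, emission 578−633 nm) under identical illumination.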

[27] = target: T1, ATP-dependent translocase ABCB1; test: Inhibition of p-glycoprotein in human LoVo/DX cells assessed nuclear accumulation of doxorubicin at 100 uM after 60 mins by fluorescence assay; format: cell-based; conditions: 1 h; outline: as §6
[28] = test system: LoVo; test: Induction of apoptosis in human drug-sensitive LoVo cells assessed as necrotic cells at 25 uM after 48 hrs by annexin-V and propidium iodide staining based flow cytometry (reference value: 10.44 +/- 3.23%); format: functional
[29] = Induction of apoptosis in human […] cells assessed as activation of caspase-3 at 75 uM after 48 hrs relative to control; format: functional; outline: as §4
[30] = Induction of apoptosis in human […] cells assessed as activation of caspase-3 at 100 uM after 48 hrs relative to control; format: functional; outline: as §4
[31] = test system: LoVo; test: Induction of apoptosis in human drug-sensitive LoVo cells assessed as activation of caspase-3 at 25 uM after 48 hrs relative to control; format: functional; outline: as §4
[32] = test system: LoVo; test: Induction of apoptosis in human drug-sensitive LoVo cells assessed as apoptotic cells at 75 uM after 48 hrs by annexin-V and propidium iodide staining based flow cytometry (reference value: 6.68 +/- 1.77%); format: functional
[33] = target: T1, ATP-dependent translocase ABCB1; test: Inhibition of p-glycoprotein in human LoVo/DX cells assessed accumulation of rhodamine 123 at 75 to 100 uM after 60 mins by fluorescence assay; format: cell-based; conditions: 1 h; outline: as §5

T1 sequence (P08183 whole entry): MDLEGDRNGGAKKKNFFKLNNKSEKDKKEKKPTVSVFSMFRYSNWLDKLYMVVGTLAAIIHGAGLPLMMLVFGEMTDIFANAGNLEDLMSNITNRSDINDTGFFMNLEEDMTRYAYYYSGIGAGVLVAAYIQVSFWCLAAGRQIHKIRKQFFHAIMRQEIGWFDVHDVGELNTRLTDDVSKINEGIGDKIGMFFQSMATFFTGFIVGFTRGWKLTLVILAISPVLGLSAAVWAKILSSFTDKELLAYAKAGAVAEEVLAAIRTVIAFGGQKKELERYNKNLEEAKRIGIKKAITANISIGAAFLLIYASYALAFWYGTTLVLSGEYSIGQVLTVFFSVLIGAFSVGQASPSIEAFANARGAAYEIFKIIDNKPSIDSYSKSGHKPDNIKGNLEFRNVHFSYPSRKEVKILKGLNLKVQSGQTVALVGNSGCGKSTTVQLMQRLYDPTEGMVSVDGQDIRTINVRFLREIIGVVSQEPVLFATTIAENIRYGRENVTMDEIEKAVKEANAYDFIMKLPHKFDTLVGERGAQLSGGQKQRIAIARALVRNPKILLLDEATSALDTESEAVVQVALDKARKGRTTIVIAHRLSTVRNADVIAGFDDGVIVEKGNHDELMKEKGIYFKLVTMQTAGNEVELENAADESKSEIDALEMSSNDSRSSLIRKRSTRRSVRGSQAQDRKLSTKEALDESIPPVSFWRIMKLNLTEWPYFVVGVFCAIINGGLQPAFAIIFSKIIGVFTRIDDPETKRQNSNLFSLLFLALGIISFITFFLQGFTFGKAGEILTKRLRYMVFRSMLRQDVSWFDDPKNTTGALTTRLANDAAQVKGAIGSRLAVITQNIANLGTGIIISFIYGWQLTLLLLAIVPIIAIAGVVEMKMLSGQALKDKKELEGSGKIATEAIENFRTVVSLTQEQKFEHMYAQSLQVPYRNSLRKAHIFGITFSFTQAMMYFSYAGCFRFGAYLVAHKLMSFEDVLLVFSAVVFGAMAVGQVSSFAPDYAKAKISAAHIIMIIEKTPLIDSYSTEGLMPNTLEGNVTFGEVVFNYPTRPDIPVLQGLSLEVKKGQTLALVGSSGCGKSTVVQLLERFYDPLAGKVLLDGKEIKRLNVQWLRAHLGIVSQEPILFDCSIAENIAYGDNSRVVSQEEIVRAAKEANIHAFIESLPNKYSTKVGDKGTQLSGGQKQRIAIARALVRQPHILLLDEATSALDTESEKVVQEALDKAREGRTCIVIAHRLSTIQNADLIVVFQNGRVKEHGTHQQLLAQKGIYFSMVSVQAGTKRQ

SMILES	Activity [1]	Activity [2]	Activity [3]	inhibition (INH) [4]	Activity [5]	Activity [6]	Activity [7]	further results
O=C1C[C@@H](c2ccc(O)cc2)Oc2cc(O)cc(O)c21 [NARINGENIN]	15.44%	6.98%	Active	Not Active	5.65%	Active	8.16%	–
CC[C@@]1(O)C(=O)OCc2c1cc1n(c2=O)Cc2cc3ccccc3nc2-1 [CAMPTOTHECIN]	–	–	–	–	–	–	–	Ratio [8]: 3.83; Ratio [9]: 3.4; Activity [10]: 23.81%; Activity [11]: 17.61%; Activity [12]: 17.56%; Activity [13]: 17.96%
O=C1c2c(O)cc(O)cc2O[C@H](c2ccc(O)cc2)[C@H]1O [DIHYDROKAEMPFEROL]	10.96%	9.38%	Active	Not Active	6.83%	Active	10.02%	–
COc1ccc([C@@H]2CC(=O)c3c(O)cc(OC)cc3O2)cc1	14.1%	9.67%	Active	Not Active	17.74%	Active	17.82%	–
COc1ccc(-c2cc(=O)c3c(OC)c(OC)c(OC)c(OC)c3o2)cc1 [TANGERETIN]	15.19%	23.05%	Active	–	21.75%	Active	23.75%	Activity [14]: 13.35%; Activity [15]: inactive; Activity [16]: 11.57%; Activity [17]: 13.87%; Activity [18]: Active; Activity [19]: 17.55%; Ratio [20]: 2.08; inhibition [21]: inactive; Ratio [22]: 2.06; Activity [23]: 17.45%; Activity [24]: 29.61%; Ratio [25]: 2.17; inhibition [26]: inactive; inhibition (INH) [27]: Active; Activity [28]: 25.82%; Ratio [29]: 2.37; Ratio [30]: 2.71; Ratio [31]: 1.04; Activity [32]: 12.83%; inhibition (INH) [33]: Active
COc1cc(O)c2c(c1)O[C@H](c1ccc(O)cc1)CC2=O [SAKURANETIN]	18.16%	4.87%	Active	Not Active	18.89%	Active	25.28%	–
